In the library only some 1.9% were active in any assay of this set; here they are far more common.
PLCg1 inh: PLC-gamma1 enzyme inhibitors, primary screen, biochemical, fluorescence, purified enzyme; 1-phosphatidylinositol 4,5-bisphosphate phosphodiesterase gamma-1 (Homo sapiens), P19174; fluorogenic substrate; inhibition, % at 12.2 µM; 370,000 compounds, 0.84% hits; AID 720700, 2013; in the data active = inhibition above about 9.5%
PLC-beta3 inh: human PLC-beta3 inhibitors, primary screen, biochemical, fluorescence | Purified PLC-beta3, fluorogenic substrate | AID 720704, 2013 | 1-phosphatidylinositol 4,5-bisphosphate phosphodiesterase beta-3 (Homo sapiens), Q01970 | inhibition, % at 12.2 µM | 370,000 compounds, 0.18% hits; in the data active = inhibition above about 11%
sPLA2-III inh: human group III sPLA2 inhibitors, primary screen, biochemical, QFRET, BODIPY PC-A2 liposome substrate | QFRET BODIPY PC-A2 liposome hydrolysis, fluorescence | AID 743126, 2013 | 370,000 compounds, 0.56% hits | Group 3 secretory phospholipase A2 (Homo sapiens), Q9NZ20 | inhibition, % at 12.2 µM;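 active = inhibition above mean plus 3 SD of compounds lying within the high and low control bounds, cut at about 19% in these data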
ASAP1 inh: inhibitors of human ASAP1 ArfGAP activity, primary screen, biochemical, fluorescence polarization. Arf-GAP with SH3 domain, ANK repeat and PH domain-containing protein 1 (Homo sapiens), …. ASAP1-stimulated ARF1 GTP hydrolysis, GDP FP detection. inhibition, % at 16.5 µM. 360,000 compounds, 0.19% hits. AID 624377, 2012; in the data active = inhibition above about 25%
ARFGAP1 inhibitor: inhibitors of rat ARFGAP1 GAP activity, primary screen, biochemical, fluorescence polarization, GDP tracer; inhibition, % at 16.5 µM; AID 651572, 2012; ADP-ribosylation factor GTPase-activating protein 1 (Rattus norvegicus), Q62848; Arfgap1-stimulated ARF1 GTP hydrolysis, GDP FP detection; 360,000 compounds, 0.26% hits;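 active = inhibition above a per-plate limit, mean inhibition of low control wells plus 3 SD, cut at about 25% in these data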
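Material: rat Arfgap1 GAP domain (His6, aa 1-136), purified enzyme. Also added: human ARF1(Δ1-17)-GTP substrate. Compound dosing: 16.5 µM single point, 1.26% DMSO. Timing: enzyme reaction 120 min at 25 °C after 20 min preincubation. Signal: GDP detection by fluorescence polarization. Read-out basis: percent inhibition of GAP-stimulated GDP formation, scaled between DMSO and no-Arfgap1 medians.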
sPLA2 confirm: human group III sPLA2 inhibitors, confirmation, biochemical, QFRET, triplicate. shares compounds with sPLA2-III inh. recombinant hGIII-sPLA2, BODIPY PC-A2 QFRET fluorescence. inhibition, % at 12.2 µM. 2,000 compounds, 34% hits;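 active = mean inhibition across triplicates above the hit cutoff set in the earlier primary screen, cut at about 19% in these data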
BODIPY interf: 535nm fluorescence optical interference, confirmation, artefact control for HGIII-sPLA2 inhibitor project, biochemical, QFRET | inhibition, % at 12.2 µM | 2,000 compounds, 8.5% hits | AID 743282, 2014 | shares compounds with sPLA2-III inh | BODIPY FL product fluorescence interference;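 active = average inhibition above the solvent-only control mean plus 3 SD, cut at about 6% in these data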
BODIPY interf DR: 535nm fluorescence optical interference, dose response, artefact control for HGIII-sPLA2 inhibitor project, biochemical, QFRET | shares compounds with sPLA2-III inh | BODIPY FL product fluorescence interference, cell-free | IC50, µM | 240 tested, under 10 active | AID 743455, 2014;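 active = IC50 at or below 10 µM; inactive = IC50 above 10 µM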
Of the large screens only hits and unclear results are named; the others gave an inactive call (follow-up assays come after a bar, where shown).

N[C@H](C(=O)Nc1ccc(Cl)cc1C(=O)c1ccc[nH]1)c1ccccc1	none (no result: ASAP1 inh, ARFGAP1 inhibitor)
C#CCN1CC(N(C)CCOC(=O)c2cc(C)cc(C)c2)CS1(=O)=O (stereo not given)	none (no result: ASAP1 inh, ARFGAP1 inhibitor)
Cc1cc(N(C)C)ccc1N=Nc1ccc2ncccc2c1	sPLA2-III inh 22.7 | sPLA2 confirm 22.5 | BODIPY interf inactive
CCN=c1scc(C)n1/N=C/c1ccc(O)c(O)c1O	sPLA2-III inh 22 | sPLA2 confirm 24 | BODIPY interf inactive
CCOC(=O)c1sc(NC(=S)NC(=O)C2CCCC2)cc1C	none
CCOC(=O)C(CCC(C)=O)C(=O)c1ccccc1 (stereo not given)	none
COc1cc(O)c(C(CC(=O)N2CCC(C)CC2)c2ccc3c(c2)OCO3)c(OC)c1 (stereo not given)	none (no result: ASAP1 inh, ARFGAP1 inhibitor)
CC1(C)Oc2ccc(C(=O)N3CCCC3)cc2NC1=O	none (no result: ASAP1 inh, ARFGAP1 inhibitor)
O=C([C@@H]1C[C@H]1c1ccccc1)N1CCC(Oc2cccnc2)CC1	none (no result: ASAP1 inh, ARFGAP1 inhibitor)
COc1ccc(-c2ccc(C(=O)Nc3cccc(N(C)C)c3)c3occc23)c(C)c1	sPLA2-III inh 20 | sPLA2 confirm inactive | BODIPY interf 7.7
C[C@@H]1OC(C2CCCCC2)N(C)[C@H]2C[C@H]3c4[nH]c5cccc(-c6cccc(F)c6)c5c4CCN3C(=O)[C@@H]12 (stereo not given in full)	none (no result: ASAP1 inh, ARFGAP1 inhibitor)
CCOc1ccc(/C=N/NC(=O)c2cc3c(OC)cccc3[nH]2)cc1	none
Nc1ccc2c(c1)C(=O)c1ccc(Cl)cc1-2	none
CC(C)C(N)c1csc(Nc2ccc(C(=O)c3ccccc3)cc2)n1 (stereo not given)	sPLA2-III inh 22.3 | sPLA2 confirm inactive | BODIPY interf inactive
Cc1ccc(C(=O)NC(=S)/C=C2\N(C)c3ccccc3C2(C)C)cc1	sPLA2-III inh 30 | sPLA2 confirm 45 | BODIPY interf inactive | BODIPY interf DR inactive
CCOc1ccccc1Nc1cc2n(c(=O)n1)CCc1cc(OC)c(OC)cc1-2	sPLA2-III inh 82 | sPLA2 confirm inactive | BODIPY interf inactive
Nc1sc(-c2ccccc2)cc1C(=O)NCCN1CCOCC1	sPLA2-III inh 20 | sPLA2 confirm inactive | BODIPY interf inactive
C=CCN(CC#CC(=C)C)Cc1ccc(OC)cc1OC	none (no result: ASAP1 inh, ARFGAP1 inhibitor)
CC(C)C[C@@H]1COc2cc(N3CCCC3)ccc2S(=O)(=O)N1	sPLA2-III inh 21 | sPLA2 confirm inactive | BODIPY interf inactive
O=C(CSc1nc2ccccc2c(=O)n1-c1ccc(Cl)cc1)NNC(=S)Nc1ccccc1	sPLA2-III inh 33 (no result: ASAP1 inh, ARFGAP1 inhibitor) | sPLA2 confirm 27 | BODIPY interf inactive
COC(=O)c1ccc(O)cc1	none
COc1ccccc1/C=C/C=N/NC(=O)c1ccccn1	sPLA2-III inh 20 | sPLA2 confirm inactive | BODIPY interf inactive
CN(CCCS(=O)(=O)[O-])c1ccc(/C=C/c2ccc3ccccc3[n+]2C)cc1	sPLA2-III inh 21 | sPLA2 confirm inactive | BODIPY interf inactive
COC(=O)C1=C(C)NC(C)=C(C(=O)OC)C1c1ccccn1	sPLA2-III inh 22 | sPLA2 confirm inactive | BODIPY interf inactive

Assay outcomes deposited in PubChem by The Scripps Research Institute Molecular Screening Center.
